Assay results taken from ChEMBL document CHEMBL1125270, “Renin inhibitors containing esters at the P2-position. Oral activity in a derivative of methyl aminomalonate” (J Med Chem, 1991).

Tests used:
[1] = system: Monkey; assay: Maximum fall in mean arterial blood pressure expressed in mmHg following a 30 mg/kg dose in monkeys.; assay type: functional, Cercopithecidae
In short: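 Conscious monkeys were dosed orally by gavage at 30 mg/kg in water/dimethylacetamide/Tween 80 (62.5:7.5:30), 2 mL/kg. Two models were used: high-renin normotensive (sodium restriction plus furosemide) or renal hypertensive (renal artery clipping). Mean arterial pressure was followed for 3 h, and the maximum fall in mmHg was recorded. N is given per compound.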

[2] = target: T1, Cathepsin D (Bos taurus, UniProt P80209); assay: Inhibition of Bovine Cathepsin D.
T1 sequence (P80209 whole entry): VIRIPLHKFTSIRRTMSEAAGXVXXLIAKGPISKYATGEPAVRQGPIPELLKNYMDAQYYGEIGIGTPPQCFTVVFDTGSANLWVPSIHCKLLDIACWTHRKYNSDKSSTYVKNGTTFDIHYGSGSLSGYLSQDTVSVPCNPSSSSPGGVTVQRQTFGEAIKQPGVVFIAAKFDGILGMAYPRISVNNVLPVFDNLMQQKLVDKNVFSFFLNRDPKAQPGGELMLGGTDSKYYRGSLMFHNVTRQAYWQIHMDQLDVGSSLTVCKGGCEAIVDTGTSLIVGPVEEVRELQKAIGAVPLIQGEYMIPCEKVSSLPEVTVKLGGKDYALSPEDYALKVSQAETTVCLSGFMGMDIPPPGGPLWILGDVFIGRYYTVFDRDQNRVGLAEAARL
In short: (§1)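 Bovine cathepsin D hydrolysing twice-crystallised bovine hemoglobin at pH 3.2 and 37 °C, run in duplicate. Net absorbance at 280 nm was read in acid-precipitated supernatants and compared with uninhibited controls. IC50 came from nonlinear regression over six inhibitor concentrations.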

[3] = target: Renin (Macaca fascicularis); assay: Inhibition of monkey plasma renin
[4] = target: Chymotrypsinogen A (Bos taurus) (UniProt P00766); assay: % degradation to Chymotrypsinogen proteolysis at 30 mins.
In short: (§2)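 Bovine chymotrypsin in buffered solution at pH 6.9, following a previously established method. Test compound was incubated with the enzyme, and the percent of compound degraded was read at 15 or 30 min.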

[5] = target: T1, Cathepsin D; assay: Inhibitory concentration on Bovine Cathepsin D; in short: as §1
[6] = target: T2, Renin (Homo sapiens, UniProt P00797); assay: Inhibitory concentration against human renin
T2 sequence (P00797 whole entry): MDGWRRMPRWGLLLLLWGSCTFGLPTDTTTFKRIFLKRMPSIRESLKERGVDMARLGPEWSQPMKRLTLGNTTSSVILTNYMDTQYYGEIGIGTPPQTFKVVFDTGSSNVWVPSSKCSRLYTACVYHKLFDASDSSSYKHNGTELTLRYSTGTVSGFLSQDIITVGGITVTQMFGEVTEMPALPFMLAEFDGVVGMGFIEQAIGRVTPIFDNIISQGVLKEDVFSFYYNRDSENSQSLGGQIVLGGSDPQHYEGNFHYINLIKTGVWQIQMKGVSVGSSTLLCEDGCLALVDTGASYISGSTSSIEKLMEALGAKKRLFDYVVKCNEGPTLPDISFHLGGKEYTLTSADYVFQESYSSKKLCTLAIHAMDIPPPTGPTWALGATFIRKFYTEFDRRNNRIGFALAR

[7] = system: Monkey; assay: Maximum fall in mean arterial blood pressure expressed in mmHg following a 3 mg/kg intravenous dose in monkeys
[8] = target: Chymotrypsinogen A (Bos taurus) (UniProt P00766); assay: % degradation to Chymotrypsinogen proteolysis at 15 mins.; in short: as §2

IC50 [2] [nM]	IC50 [3] [nM]	IC50 [5] [nM]	SMILES	Blood pressure [1] [mmHg]	other results
46	–	–	COC(=O)C(NC(=O)[C@H](Cc1ccccc1)NS(=O)(=O)N1CCOCC1)C(=O)N[C@@H](CC1CCCCC1)[C@@H](O)[C@H](O)CC(C)C (stereo in doubt; 4A)	–	Blood pressure ([1]; 30 mg/kg): 18 mmHg
36	–	–	COC(=O)C(NC(=O)[C@H](Cc1ccccc1)NS(=O)(=O)N1CCOCC1)C(=O)N[C@@H](CC1CCCCC1)[C@@H](O)[C@H](O)CC(C)C (stereo in doubt; 4) [listing 1 of 2 here]	–	Blood pressure ([1]; 30 mg/kg): 22 mmHg
> 1000	–	–	COc1ccc(C[C@H](NC(=O)CC(C)(C)N)C(=O)N[C@@H](Cc2c[nH]cn2)C(=O)N[C@@H](CC2CCCCC2)[C@@H](O)[C@@H](O)CC(C)C)cc1	8	–
–	–	> 1000	COC(=O)C(NC(=O)[C@H](Cc1ccccc1)NS(=O)(=O)N1CCOCC1)C(=O)N[C@@H](CC(C)C)[C@@H](O)CC(=O)NCCN1CCOCC1 (stereo partly drawn)	–	IC50 [6]: 130 nM
310	27	–	CC(C)C[C@@H](O)[C@H](O)[C@H](CC1CCCCC1)NC(=O)C(NC(=O)[C@H](Cc1ccccc1)NS(=O)(=O)N1CCOCC1)C(=O)O (stereo partly drawn)	–	–
–	–	> 1000	COC(=O)C(NC(=O)[C@H](Cc1ccccc1)NS(=O)(=O)N1CCOCC1)C(=O)N[C@@H](CC1CCCCC1)[C@@H](O)CC(=O)NCCN1CCOCC1 (stereo partly drawn)	–	Blood pressure [7]: 16 mmHg
27	0.18	–	COC(=O)CC(NC(=O)[C@H](Cc1ccccc1)NS(=O)(=O)N1CCOCC1)C(=O)N[C@@H](CC1CCCCC1)[C@@H](O)[C@H](O)CC(C)C (stereo partly drawn)	3	–
> 100	0.95	–	C=CCOC(=O)C(NC(=O)[C@H](Cc1ccccc1)NS(=O)(=O)N1CCOCC1)C(=O)N[C@@H](CC1CCCCC1)[C@@H](O)[C@H](O)CC(C)C (stereo partly drawn)	–	Degradation [4]: 65%

Continued, molecule first:

SMILES	IC50 [2] [nM]	IC50 [3] [nM]	IC50 [5] [nM]	Blood pressure [1] [mmHg]	other results
CC(C)C[C@@H](O)[C@H](O)[C@H](CC1CCCCC1)NC(=O)C(NC(=O)[C@H](Cc1ccccc1)NS(=O)(=O)N1CCOCC1)C(=O)OC(C)C (stereo partly drawn)	43	0.68	–	16	Degradation [4]: 70%
COC(=O)CCC(NC(=O)[C@H](Cc1ccccc1)NS(=O)(=O)N1CCOCC1)C(=O)N[C@@H](CC1CCCCC1)[C@@H](O)[C@H](O)CC(C)C (stereo partly drawn)	30	1.4	–	12	–
COC(=O)C(NC(=O)[C@H](Cc1ccccc1)NS(=O)(=O)N1CCOCC1)C(=O)N[C@@H](CC1CCCCC1)[C@@H](O)[C@H](O)CC(C)C (stereo in doubt; 4B)	77	–	–	–	Blood pressure ([1]; 30 mg/kg): 14 mmHg
CSC[C@H](NC(=O)[C@H](Cc1ccccc1)NC(=O)N1CCOCC1)C(=O)N[C@@H](CC1CCCCC1)[C@@H](O)C(=O)OC(C)C	–	–	24	9	–
COC(=O)C(NC(=O)[C@H](Cc1ccccc1)NS(=O)(=O)N1CCOCC1)C(=O)N[C@@H](CC1CCCCC1)C(=O)C(F)(F)C(=O)NCCN1CCOCC1 (stereo partly drawn)	–	–	515	16	–
CCCCNC(=O)[C@@H](C[C@H](O)[C@H](CC1CCCCC1)NC(=O)[C@H](Cc1c[nH]cn1)NC(=O)[C@H](Cc1ccccc1)CS(=O)(=O)C(C)(C)C)C(C)C	–	–	1300	16	–
CCCCCCOC(=O)C(NC(=O)[C@H](Cc1ccccc1)NS(=O)(=O)N1CCOCC1)C(=O)N[C@@H](CC1CCCCC1)[C@@H](O)[C@H](O)CC(C)C (stereo partly drawn)	100	15	–	–	Degradation [4]: 15%
COC(=O)C(NC(=O)[C@H](Cc1ccccc1)NS(=O)(=O)N1CCOCC1)C(=O)N[C@@H](CC1CCCCC1)[C@@H](O)[C@H](O)CC(C)C (stereo in doubt; 4) [listing 2 of 2 here]	–	–	–	–	Degradation [8]: 89%; Degradation [4]: 100%
